Broadly, the T/C is the result in the treated group divided by that in the control group, in per cent.

The source made the active and inactive calls. The rule behind the calls is not given here.

Seven compounds from ChEMBL document CHEMBL3243957, “Synthesis and screening of 8-(4'-thiazolyl)purines” (J Med Chem, 1978) can be followed below.

The test system of data set [1] is Mus musculus. The data set can be described thus: Toxicity in mouse L1210 cells allografted mouse up to 500 mg/kg administered qd for 5 days. The class given is organism-based. The arrangement: dose 500 mg/kg. Conditions: in vivo, 120 h.
The subject of data set [2] is L1210. Description: Antitumor activity against mouse L1210 cells allografted in mouse assessed as increase in host survival time at 125 mg/kg administered qd for 6 days relative to control. It is filed as functional. In a few lines:
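L1210 mouse leukemia in mice, dosed daily (qd) over a 1 to 125 mg/kg range. Read-out was survival time of treated versus control mice, given as % T/C. Procedure follows previously described methods.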

The test system of data set [3] is Lymphocyte. Description: Immunopotentiation activity in human lymphocytes assessed as increase in cell proliferation at 1 to 100 ug/ml by [3H]thymidine incorporation assay in presence of mitogen phytohemagglutinin. It is filed as functional, cell-based. In a few lines:
(§1)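 Lymphocytes were cultured with compound at 1, 10 and 100 µg/mL, with or without a suboptimal concentration of the lectin mitogen phytohemagglutinin. Proliferation was read as tritiated thymidine incorporation.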
(In general: Incorporation of labelled thymidine or its analogues reports DNA synthesis.)

Data set [4] deals with Lymphocyte. The data set can be described thus: Inhibition of phytohemagglutinin-induced human lymphocytes proliferation at 100 ug/ml by [3H]thymidine incorporation assay. It is filed as functional, cell-based. In a few lines:
as §1

In data set [5] the test system is Lymphocyte. The data set can be described thus: Immunopotentiation activity in human lymphocytes assessed as increase in cell proliferation at 1 to 100 ug/ml by [3H]thymidine incorporation assay in absence of mitogen phytohemagglutinin. It is filed as functional, cell-based. In a few lines:
as §1

Data set [6] relates to Mus musculus. The data set can be described thus: Antitumor activity against mouse S180J cells allografted in CD-1 mouse assessed as tumor regression at 10 to 100 mg/kg, ip administered six times in consecutive days starting day after tumor cell inoculation measured 42 days after start of drug treatment. It is filed as functional, organism-based. In a few lines: (§2)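 Female CD-1 mice, in groups of six, were inoculated with 7.5 × 10^5 tumor cells. Starting the day after inoculation, the agent was given ip as a carboxymethylcellulose suspension in saline, once daily for six consecutive days, at different dosages.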

The test system of data set [7] is Human alphaherpesvirus 1. Description: Antiviral activity against HSV-1 infected in african green monkey Vero cells assessed as inhibition of viral replication at 100 ug/ml (reference value: 1.2 x 10^6 PFU/ml). It is filed as functional.
Data set [8] relates to Human alphaherpesvirus 1. The data set can be described thus: Antiviral activity against HSV-1 infected in african green monkey Vero cells assessed as inhibition of viral replication at 1 ug/ml (reference value: 1.2 x 10^6 PFU/ml). It is filed as functional.
Data set [9] concerns Human alphaherpesvirus 1. Description: Antiviral activity against HSV-1 infected in african green monkey Vero cells assessed as inhibition of viral replication at 10 ug/ml (reference value: 1.2 x 10^6 PFU/ml). The class given is functional.
Data set [10] has as its system Human alphaherpesvirus 1. The data set can be described thus: Antiviral activity against HSV-1 infected in african green monkey Vero cells assessed as inhibition of viral replication at 100 ug/ml (reference value: 2.7 x 10^5 PFU/ml). It is filed as functional.
The subject of data set [11] is Human alphaherpesvirus 1. The data set can be described thus: Antiviral activity against HSV-1 infected in african green monkey Vero cells assessed as inhibition of viral replication at 1 ug/ml (reference value: 2.7 x 10^5 PFU/ml). The class given is functional.
Data set [12] deals with Mus musculus. Description: Antitumor activity against mouse S180J cells allografted in CD-1 mouse assessed as tumor regression at 30 mg/kg, ip administered six times in consecutive days starting a day after tumor cell inoculation measured 42 days after start of drug treatment. On the set-up: dose 30 mg/kg. It is filed as functional, organism-based. In a few lines:
as §2

Data set [13] concerns Human alphaherpesvirus 1. The data set can be described thus: Antiviral activity against HSV-1 infected in african green monkey Vero cells assessed as inhibition of viral replication at 10 ug/ml (reference value: 2.7 x 10^5 PFU/ml). The class given is functional.
For data set [14], the system named is Mus musculus. Description: Antitumor activity against mouse S180J cells allografted in ip dosed CD-1 mouse assessed as tumor regression administered six times in consecutive days starting a day after tumor cell inoculation measured 42 days after start of drug treatment. It is filed as functional, organism-based. In a few lines: as §2
The subject of data set [15] is Mus musculus. Description: Antitumor activity against mouse S180J cells allografted in CD-1 mouse assessed as tumor regression at 100 mg/kg, ip administered six times in consecutive days starting a day after tumor cell inoculation measured 42 days after start of drug treatment. The class given is functional, organism-based. The arrangement: dose 100 mg/kg. In a few lines: as §2

Data set [16] has as its system Mus musculus. Description: Antitumor activity against mouse S180J cells allografted in CD-1 mouse assessed as tumor regression at 1 mg/kg, ip administered six times in consecutive days starting a day after tumor cell inoculation measured 42 days after start of drug treatment. The arrangement: dose 1 mg/kg. It is filed as functional, organism-based. In a few lines:
as §2

Data set [17] deals with Mus musculus. Description: Antitumor activity against AKR mouse leukemia assessed as increase in survival time at 0.2 to 20 mg/kg, sc. The class given is functional, organism-based. In a few lines:
(§3)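 AKR leukemia-bearing mice were dosed at 0.2, 2.0 and 20 mg/kg, each given by intraperitoneal, oral or subcutaneous routes. The read-out was increase in survival time.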

The test system of data set [18] is Mus musculus. The data set can be described thus: Antitumor activity against mouse S180J cells allografted in CD-1 mouse assessed as tumor regression at 32 mg/kg, ip administered six times in consecutive days starting a day after tumor cell inoculation measured 42 days after start of drug treatment. The class given is functional, organism-based. The arrangement: dose 32 mg/kg. In a few lines: as §2

Data set [19] relates to Mus musculus. Description: Antitumor activity against AKR mouse leukemia assessed as increase in survival time at 0.2 to 20 mg/kg, ip. The class given is functional, organism-based. In a few lines:
as §3

The subject of data set [20] is Mus musculus. The data set can be described thus: Antitumor activity against AKR mouse leukemia assessed as increase in survival time at 0.2 to 20 mg/kg, po. The class given is functional, organism-based. In a few lines: as §3
Data set [21] deals with Mus musculus. The data set can be described thus: Antitumor activity against mouse S180J cells allografted in CD-1 mouse assessed as tumor regression at 16 mg/kg, ip administered six times in consecutive days starting a day after tumor cell inoculation measured 42 days after start of drug treatment. The class given is functional, organism-based. On the set-up: dose 16 mg/kg. In a few lines: as §2

Data set [22] deals with Mus musculus. Description: Antitumor activity against mouse S180J cells allografted in CD-1 mouse assessed as tumor regression at 4 mg/kg, ip administered six times in consecutive days starting a day after tumor cell inoculation measured 42 days after start of drug treatment. It is filed as functional, organism-based. The arrangement: dose 4 mg/kg. In a few lines:
as §2

Regarding `ONc1ncnc2[nH]c(-c3cscn3)nc12`, in data set [1], the Activity result is “Non-toxic”. Also, the T/C in data set [2] is listed as 129%.
Turning to `Oc1ncnc2[nH]c(-c3cscn3)nc12`, the outcome in data set [3] and in data set [5] was inactive. Besides, the inhibition entry in data set [4] is “Active”.
Regarding `c1ncc2nc(-c3cscn3)[nH]c2n1`, the result in [3] and in data set [5] was inactive. For the same compound, the inhibition result in data set [4] was “Active”. In addition, the inhibition result in [6] was “inactive”.
For the compound `Clc1ncnc2[nH]c(-c3cscn3)nc12`, the outcome in data set [3] and in data set [5] was inactive. Besides, the inhibition entry in [4] is “Active”. In addition, the PFU/ml in data set [7] stood at 2200000; in data set [8] it was 4000000; in data set [9] it was 2500000.
With `Nc1ncnc2[nH]c(-c3cscn3)nc12`, the outcome in data set [3] and in data set [5] was inactive. For the same compound, in [4], the inhibition result was “Active”. Moreover, the inhibition result in [6] and in [12] was “inactive” in each case. Besides, the PFU/ml in data set [10] was 920000; in data set [11] it was 320000; in [13] it was 850000.
With `Nc1nc(S)c2nc(-c3cscn3)[nH]c2n1`, the inhibition result in data set [14] and in [4] was “Active” each time. In addition, the result in data set [3] and in [5] was inactive. Moreover, the PFU/ml is 820000 in data set [7], 3500000 in data set [8] and 5300000 in data set [9]. In addition, the inhibition entry in data set [15] and in [12] was “inactive” in each case.
As to `Sc1ncnc2[nH]c(-c3cscn3)nc12`, the inhibition entry in data set [14] and in data set [4] was “Active” in each case. The inhibition result in data set [16], in [18], in data set [21] and in [22] was “inactive” in each case. For the same compound, the result in [17], in data set [3], in data set [5], in data set [19] and in data set [20] was inactive.
